# Source: ChEMBL document CHEMBL3877310, “Rickettsia prowazekii methionine aminopeptidase as a promising target for the development of antibacterial agents” (Bioorg Med Chem, 2017)
# pIC50: −log10 of the molar value. The source made the active and inactive calls. The rule behind the calls is not given here.
# Tests used:
# Rattus norvegicus [1] = species on record: Rattus norvegicus; experiment: Cytotoxicity against CD rat primary pulmonary vascular endothelial cells assessed as reduction in cell viability at 0.03 to 30 uM measured after 72 hrs by WST1 assay; assay type: toxicity, cell-based
# Summary of the method: (§1)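 Uninfected primary CD-rat pulmonary ECs (passage <15, DMEM high glucose/10% FBS/4 mM L-glutamine, 37 °C, 5% CO2) exposed to compounds over graded ranges with 0.3% DMSO as solvent. Viability read as WST-1 metabolism.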
# [2] = target: Methionine aminopeptidase 1 (Homo sapiens, UniProt P53582); experiment: (§2) Inhibition of recombinant full length human His-tagged methionine aminopeptidase 1 expressed in Escherichia coli BL21(DE3) using methionylprolyl-p-nitroanilide as substrate preincubated for 20 mins followed by substrate addition measured for 20 mins in presence of CoCl2 by proline aminopeptidase coupled enzyme assay
# [3] = target: Methionine aminopeptidase 2 (Homo sapiens, UniProt P50579); experiment: as §2, with “N-terminal GST/His6-tagged” for “His-tagged”, “2” for “1”, “baculovirus infected sf9 cells” for “Escherichia coli BL21(DE3)”, “MnCl2” for “CoCl2”
# Endothelial cell [4] = experiment: Antibacterial activity against Rickettsia prowazekii str. Breinl infected in CD rat primary pulmonary vascular endothelial cells assessed as protection against bacterial infection by measuring restoration of host cell viability at 0.03 to 30 uM measured 72 hrs post infection by WST1 assay; assay type: functional, cell-based
# Rattus norvegicus [5] = species on record: Rattus norvegicus; experiment: Cytotoxicity against CD rat primary pulmonary vascular endothelial cells assessed as reduction in cell viability at 0.0075 to 7.5 uM measured after 72 hrs by WST1 assay; assay type: toxicity, cell-based; summary of the method: as §1
# Rattus norvegicus [6] = species on record: Rattus norvegicus; experiment: Cytotoxicity against CD rat primary pulmonary vascular endothelial cells assessed as reduction in cell viability at 0.003 to 3 uM measured after 72 hrs by WST1 assay; assay type: toxicity, cell-based; summary of the method: as §1
# Endothelial cell [7] = experiment: Antibacterial activity against Rickettsia prowazekii str. Breinl infected in CD rat primary pulmonary vascular endothelial cells assessed as protection against bacterial infection by measuring restoration of host cell viability at 0.3 to 300 uM measured 72 hrs post infection by WST1 assay; assay type: functional, cell-based
# Rattus norvegicus [8] = species on record: Rattus norvegicus; experiment: Cytotoxicity against CD rat primary pulmonary vascular endothelial cells assessed as reduction in cell viability at 0.3 to 300 uM measured after 72 hrs by WST1 assay; assay type: toxicity, cell-based; summary of the method: as §1
# Endothelial cell [9] = experiment: Antibacterial activity against Rickettsia prowazekii str. Breinl infected in CD rat primary pulmonary vascular endothelial cells assessed as protection against bacterial infection by measuring restoration of host cell viability at 0.003 to 3 uM measured 72 hrs post infection by WST1 assay; assay type: functional, cell-based
# [10] = (§3) Antibacterial activity against Rickettsia prowazekii str. Breinl infected with 50:1 multiplicity of infection in CD rat primary pulmonary vascular endothelial cells assessed as restoration of host cell viability by measuring fold reduction in viability at 0.003 to 3 uM measured 72 hrs post infection by WST1 assay relative to control; assay type: functional
# [11] = as §3, with “0.3” for “0.003”, “300” for “3”; assay type: functional
# Endothelial cell [12] = experiment: Antibacterial activity against Rickettsia prowazekii str. Breinl infected in CD rat primary pulmonary vascular endothelial cells assessed as bacterial shape change at 300 uM measured 72 hrs post infection by Hoechst 33258/phalloidin staining based fluorescence microscopic analysis; assay type: functional
# Rattus norvegicus [13] = species on record: Rattus norvegicus; experiment: Cytotoxicity against CD rat primary pulmonary vascular endothelial cells assessed as effect on appearance of cell monolayers at 300 uM measured after 72 hrs by Hoechst 33258/phalloidin staining based fluorescence microscopic analysis; assay type: toxicity
# Rattus norvegicus [14] = species on record: Rattus norvegicus; experiment: Cytotoxicity against CD rat primary pulmonary vascular endothelial cells assessed as reduction in cell viability at 0.02 to 20 uM measured after 72 hrs by WST1 assay; assay type: toxicity, cell-based; summary of the method: as §1
# Endothelial cell [15] = experiment: Antibacterial activity against Rickettsia prowazekii str. Breinl infected in CD rat primary pulmonary vascular endothelial cells assessed as bacterial shape change at 25 ug/ml measured 72 hrs post infection by Hoechst 33258/phalloidin staining based fluorescence microscopic analysis; assay type: functional
# Chain of Methionine aminopeptidase 2 (P50579 whole entry): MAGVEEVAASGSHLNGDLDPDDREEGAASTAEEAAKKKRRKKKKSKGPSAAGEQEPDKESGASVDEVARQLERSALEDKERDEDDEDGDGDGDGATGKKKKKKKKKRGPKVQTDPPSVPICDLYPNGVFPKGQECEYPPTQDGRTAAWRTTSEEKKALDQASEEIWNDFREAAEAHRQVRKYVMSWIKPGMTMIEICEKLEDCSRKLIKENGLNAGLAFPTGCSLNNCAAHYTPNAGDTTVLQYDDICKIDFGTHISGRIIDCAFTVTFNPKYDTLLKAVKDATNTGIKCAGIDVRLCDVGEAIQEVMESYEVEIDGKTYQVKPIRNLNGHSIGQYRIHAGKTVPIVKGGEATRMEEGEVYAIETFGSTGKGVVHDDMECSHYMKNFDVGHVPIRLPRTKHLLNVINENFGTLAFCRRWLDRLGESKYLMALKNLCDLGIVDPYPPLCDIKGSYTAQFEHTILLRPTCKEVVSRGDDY
smiles,measurement,setting,value
CC(C)c1ccc(CSc2nnc(N)[nH]2)cc1,Activity,Rattus norvegicus [1],Non-Toxic
Oc1cccc2cccnc12 [OXYQUINOLINE],pIC50,[2],4.89
same,pIC50,[3],5.90
same,Activity,Endothelial cell [4],Active
same,Activity,Rattus norvegicus [1],Non-Toxic
CC(C)(C)c1ccc(CSc2nnc(N)[nH]2)cc1,pIC50,[3],< 4.82
same,Activity,Rattus norvegicus [1],Non-Toxic
O=[N+]([O-])c1cc(CN2CCCCC2)c(O)c2ncccc12,Activity,Rattus norvegicus [5],Non-Toxic
Cc1ccc2cccc(O)c2n1 [8-HYDROXY QUINALDINE],pIC50,[2],< 4.82
same,Activity,Rattus norvegicus [6],Non-Toxic
Nc1nnc(SCc2ccc(F)cc2)[nH]1,Activity,Endothelial cell [7],Active
same,Activity,Rattus norvegicus [8],Non-Toxic
O=C(O)c1ccc(-c2ccccc2Cl)o1,Activity,Rattus norvegicus [8],Non-Toxic
O=[N+]([O-])c1cc(CN2CCOCC2)c(O)c2ncccc12,Activity,Endothelial cell [9],Active
same,Activity,Rattus norvegicus [6],Non-Toxic
same,fold change (FC),[10],1.2
Nc1n[nH]c(SCc2ccccc2Cl)n1,Activity,Endothelial cell [7],Active
same,Activity,Rattus norvegicus [8],Non-Toxic
O=C(O)c1ccc(-c2cc(Cl)ccc2Cl)o1,Activity,Rattus norvegicus [8],Non-Toxic
Nc1nnc(SCc2ccc(Cl)cc2)[nH]1,fold change (FC),[11],1.2
same,Activity,Endothelial cell [7],Active
same,Activity,Rattus norvegicus [8],Non-Toxic
same,Activity,Endothelial cell [12],Active
same,Activity,Rattus norvegicus [13],Non-Toxic
Oc1c(CN2CCOCC2)cc(Cl)c2cccnc12,Activity,Rattus norvegicus [14],Non-Toxic
O=[N+]([O-])c1ccc(O)c2ncccc12 [NITROXOLINE],Activity,Rattus norvegicus [6],Non-Toxic
Cc1ccc(CSc2nnc(N)[nH]2)cc1,Activity,Endothelial cell [7],Active
same,Activity,Rattus norvegicus [8],Non-Toxic
Oc1ccc(Cl)c2cccnc12 [CLOXYQUIN],Activity,Endothelial cell [4],Active
same,Activity,Rattus norvegicus [1],Non-Toxic
Nc1nnc(SCc2ccc(Cl)cc2Cl)[nH]1,Activity,Rattus norvegicus [1],Non-Toxic
C[C@H]1c2cccc(O)c2C(=O)C2=C(O)[C@]3(O)C(=O)C(C(N)=O)=C(O)[C@@H](N(C)C)[C@@H]3[C@@H](O)[C@@H]21,Activity,Endothelial cell [15],Active
Nc1n[nH]c(SCc2ccccc2)n1,Activity,Endothelial cell [7],Active
same,Activity,Rattus norvegicus [8],Non-Toxic
